Source: PubChem BioAssay
VLA-4 inh = inhibition in a human VLA-4 binding assay. P13612. VLA-4 expressing cells, ligand binding flow cytometry. inhibition, % (about 7 µM as worked out from the volumes in the protocol). hit rate 0.2% among 330,000. AID 2557; in the data active means inhibition above about 50%
Target sequence (P13612 whole entry, looked up): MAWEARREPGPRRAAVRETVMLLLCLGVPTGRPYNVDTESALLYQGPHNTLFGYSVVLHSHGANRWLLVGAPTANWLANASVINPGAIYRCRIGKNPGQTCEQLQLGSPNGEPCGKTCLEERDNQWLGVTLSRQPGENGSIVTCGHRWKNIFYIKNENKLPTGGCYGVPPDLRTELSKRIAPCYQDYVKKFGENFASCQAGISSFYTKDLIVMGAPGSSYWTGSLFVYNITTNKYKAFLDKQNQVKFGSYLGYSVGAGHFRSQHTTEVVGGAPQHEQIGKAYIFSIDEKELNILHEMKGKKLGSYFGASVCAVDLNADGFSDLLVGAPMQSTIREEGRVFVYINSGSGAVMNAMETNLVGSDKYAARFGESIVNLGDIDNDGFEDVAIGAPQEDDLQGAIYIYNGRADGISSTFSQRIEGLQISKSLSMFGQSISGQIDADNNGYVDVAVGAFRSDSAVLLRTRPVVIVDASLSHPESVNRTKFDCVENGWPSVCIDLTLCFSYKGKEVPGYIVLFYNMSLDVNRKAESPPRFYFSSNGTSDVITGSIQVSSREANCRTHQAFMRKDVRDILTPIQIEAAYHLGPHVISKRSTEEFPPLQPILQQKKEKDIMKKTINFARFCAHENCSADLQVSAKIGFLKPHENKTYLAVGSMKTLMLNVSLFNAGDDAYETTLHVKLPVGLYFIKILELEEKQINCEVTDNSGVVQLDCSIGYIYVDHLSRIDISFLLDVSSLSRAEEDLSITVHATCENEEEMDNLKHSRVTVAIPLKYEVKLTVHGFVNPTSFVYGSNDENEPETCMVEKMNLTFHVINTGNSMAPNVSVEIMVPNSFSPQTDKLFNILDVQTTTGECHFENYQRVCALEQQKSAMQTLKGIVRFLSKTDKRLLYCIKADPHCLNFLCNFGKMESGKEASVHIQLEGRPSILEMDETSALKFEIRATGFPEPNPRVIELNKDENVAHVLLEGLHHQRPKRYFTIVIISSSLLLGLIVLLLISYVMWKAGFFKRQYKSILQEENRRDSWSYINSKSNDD
procasp7 counter = counter-screen: procaspase-7 (human) activation | recombinant procaspase-7, Ac-DEVD-pNA absorbance 405 nm; D23A/D198A/D206A triple mutant, cannot self-cleave; scale: DMSO 0, 5 µM enzyme 100 | AID 463210 | activation, % at 8.5 µM | P55210 | hit rate 0.093% among 330,000;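 active means percent activation above the screen-wide mean plus 3 SD, cut at about 25% in these data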
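Assay system – Uncleavable procaspase-7 mutant enzyme · Quantity – 2 µM procaspase-7 mutant as dispensed · Times – 1 h preincubation, 2 h reaction · Dosing – single nominal 8.5 µM compound dose, 0.8% DMSO final · Buffer or medium – Zinc-free 50 mM HEPES buffer, pH 7.4, with NaCl and Triton X-100 · Detection – Epi-absorbance of released pNA at 405 nm, two timepoints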
procasp3 activ = activates human procaspase-3; activation, % at 8.5 µM; hit rate 0.11% among 330,000; P42574; recombinant procaspase-3 D3A, Ac-DEVD-pNA absorbance 405 nm;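 active means activation above the mean of all tested compounds plus 3 SD, cut at about 21% in these data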;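 further: 0% = DMSO alone and 100% = DMSO wells spiked with extra 5 µM PC-3 D3A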
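Assay system – Procaspase-3 D3A mutant · Benchmarks – DMSO low control, extra-enzyme high control · Technique – 405 nm absorbance of p-nitroaniline, reads at 0 and 120 min · Doses – 8.5 µM nominal · Measure – % activation between DMSO and enzyme-spiked controls · Also added – Ac-DEVD-pNA chromogenic peptide substrate · Schedule – 1 h compound preincubation, 2 h substrate hydrolysis at 25 °C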
GRK2 inh = blocks RNA aptamer binding to human GRK2. P25098. bead flow cytometry, FAM-aptamer displacement from GRK2. inhibition of aptamer binding, % at 10 µM. hit rate 0.59% among 330,000. AID 488847;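 active means inhibition of aptamer binding above 40%, roughly 3 SD of noise, on plates passing a quality check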;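 further: median bead fluorescence of bound FAM aptamer so fluorescent compounds give negative values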
JMJD2C inh = inhibitors of human GASC-1 (JMJD2C) demethylase | Q9H3R0 | GST-JMJD2C(1-420) H3K9me3 demethylation, DELFIA europium | inhibition, % at 2.35 µM | hit rate 0.069% among 330,000;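 active means more than half of a compound's replicate wells show inhibition beyond 50%, single wells judged on their own value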;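 further: signal counts dimethyl H3K9 product captured on neutravidin plate; 0% = median of DMSO wells and 100% = 0.3 times that DMSO median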
Lipid droplet = modulators of hepatic lipid droplet formation; AML12 mouse hepatocytes, oleate lipid droplets, BODIPY imaging; inhibition, % at 6.5 µM; hit rate 0.4% among 240,000; AID 1656;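 active means lipid droplet intensity inhibited by at least 50%, with more than 500 cells counted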
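Material: mouse AML12 hepatocyte cell line, fixed after treatment; Timing: compound with oleate, overnight; Technique: high-content imaging of BODIPY-stained droplets and DAPI nuclei; Probe or stimulus: oleate, 100 µM final; Dosing: compound at 6.5 µM only.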
GRK2 CP1 = confirmation of human GRK2 inhibitors displacing RNA aptamer. shares compounds with GRK2 inh. bead-bound GRK2, FAM-aptamer displacement, flow cytometry. aptamer displacement, % at 10 µM. hit rate 4% among 2,000;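 active means aptamer displacement above 40%, near three times the noise of non-fluorescent compounds, on plates passing quality checks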;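 further: negative values mostly reflect intrinsic compound fluorescence rather than true enhancement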
Aptamer quench 1 = quenches fluorescent RNA aptamer, GRK2 hit artifact. shares compounds with GRK2 inh. Fluorescent RNA aptamer beads, quenching, flow cytometry; active compounds read high. fluorescence change (kMESF span), kMESF (no concentration beside the values). 110 tested, under 10 active;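 active means compounds whose bead fluorescence drops by more than 37 kMESF across the dose range, marking them as dye quenchers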
Aptamer quench SP = aptamer fluorescence quenching in GRK2 counter-screen; shares compounds with GRK2 inh; Carboxyfluorescein RNA aptamer on beads, flow cytometry quenching; active compounds read low; fluorescence response (% of DMSO), % at 10 µM; 2,000 tested, under 10 active; AID 504580;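 active means compounds that quench the bead-bound fluorescent RNA probe, cutting fluorescence to under half of the solvent control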;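 further: counterscreen run without GRK2 so only probe quenching by compound is measured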
Starred values were filed as active, the others as inactive; x = not tested or not shown. The list is not random: actives were taken first. Their share in the collection is about 1.3%.

SMILES	VLA-4 inh	procasp7 counter	procasp3 activ	GRK2 inh	JMJD2C inh	Lipid droplet	GRK2 CP1	Aptamer quench SP	others
COC(=O)c1ccc(Oc2ccc3nnc(C)n3n2)cc1	-6	-2	-1	0	17	x	x	x
COc1cccc(NC(=O)C(c2ccccc2)N2CCNC(=O)C2)c1 (stereo unspecified)	9	-2	-1	2	2	21	x	x
OC1(Cc2cc(-c3ccccc3)no2)CCN(CCCc2ccccc2)CC1	14	17	6	2	2	13	x	x
C[C@@]12C(=O)N(c3ccc(Br)cc3)C(=O)N1[C@@H]1c3ccccc3OC[C@@H]1[C@H]2c1ccccc1	-2	5	-3	4	13	x	x	x
NC(=O)c1sc2nc3c(cc2c1N)CCCCCC3	39	-6	-16	75*	15	-2	9	96
Cc1ccccc1C(=O)Nc1cccc(NC(=O)c2ncn[nH]2)c1	12	5	1	99*	3	0	16	98
CCCNC(=O)CS(=O)(=O)Cc1nc(-c2cccc(OC)c2)oc1C	-4	3	3	0	12	11	x	x
CCS(=O)(=O)Nc1cc2c3c(c1)CCN3C(=O)CC2	-4	1	-2	45*	-12	-4	5	102
CCCCCCCNC(=O)C1(CC2CC(c3cccc(Br)c3)=NO2)CCNCC1 (stereo unspecified)	38	6	5	0	-3	-8	x	x
Cc1cc(C)cc(C(=O)NCC(=O)OCC(=O)NCC(F)(F)F)c1	7	-1	8	96*	7	2	3	100
COc1ccccc1-c1ccc(Nc2cccc(C(C)=O)c2)nn1	27	12	5	2	-14	-3	-8	103
O=C(O)CCn1c(-c2ccccn2)nc2ccccc21	13	-9	-6	27	2	4	4	95
C=CCNC(=O)c1ccc(C(=O)c2ccccc2)cc1	25	9	-6	67*	0	x	-8	99
CN(C(=O)CSc1nc(-c2cccs2)nc2ccccc12)C1CCS(=O)(=O)C1 (stereo unspecified)	-1	8	2	0	-2	x	x	x
COCCCn1c(SCc2nnc(-c3ccccc3)o2)nc2sc3c(c2c1=O)CCC3	2	-3	2	2	2	x	x	x
Cc1cccc(NC(=O)c2nc[nH]c2C(=O)NC2CCN(C(=O)OC(C)(C)C)CC2)c1	16	9	10	2	-8	x	x	x
Cc1sc2c(c1C)C(=O)/C(=C\Nc1ccccn1)S(=O)(=O)N2C	17	5	7	57*	31	8	-3	94
Cc1cc(NC(=O)Nc2ccc3c(ccn3C)c2)sn1	26	0	5	0	-36	x	0	99
Cc1ccc(C)c(NC(=O)c2cc3ccccn3n2)c1	-10	-2	-2	1	-1	7	x	x
Cc1ccccc1C(=O)OCC(=O)N(C)c1ccccc1	7	3	16	1	7	-4	x	x
CC(=O)c1ccc(Nc2ccc(-c3ccccc3C)nn2)cc1	10	-16	-2	0	8	48	x	x
O/C(=C\Sc1nnc(Cc2ccccc2)o1)c1ccc(F)cc1	-1	2	6	49*	-7	-10	x	94
CC(C)c1ccc(NC(=S)NCc2cccs2)cc1	-3	-3	0	0	-3	2	x	x
O=C(c1ccc([N+](=O)[O-])cc1)N1CCN(C(=O)c2ccco2)CC1	11	-3	9	1	5	1	x	x
CCc1nnc(NC(=O)c2cc(-c3ccco3)nc3ccccc23)s1	-20	-5	-9	0	10	-7	-1	97
SMILES	VLA-4 inh	procasp7 counter	procasp3 activ	GRK2 inh	JMJD2C inh	Lipid droplet	GRK2 CP1	Aptamer quench SP	others
O=C(O)c1ccc(N2C(=O)c3cccc4c(C(=O)O)ccc(c34)C2=O)cc1	-1	-6	-2	70*	-12	3	30	107
O=c1cc[nH]c2ccc(OC(F)(F)F)cc12	1	4	12	86*	-2	x	-1	100
C#CCn1c(=NC(=O)c2ccc(Cl)s2)sc2cccc(OC)c21	-40	-4	1	76*	-4	-4	2	99
Cc1cccc(C)c1NC(=O)CN1C(=O)CCSc2ccc(S(=O)(=O)N3CCCC3)cc21	4	2	5	42*	-2	-15	-3	99
CC(C)Oc1ccc(C(=O)NCc2ccco2)cc1	8	2	4	0	3	-4	x	x
CC(=O)COC(=O)c1cccc(N2C(=O)C3C4C=CC(C4)C3C2=O)c1 (stereo unspecified)	9	-2	5	80*	0	-8	2	104
O=C1CCCC(O)=C1N=Nc1cccc(C(=O)O)c1	2	-15	3	83*	-2	-2	4	98
COc1cccc(C#Cc2c(CO)[nH]c3ccccc23)c1	0	-8	-2	2	12	x	x	x
Cc1nc(C)c(C(=O)O)c(-c2cccs2)c1C(=O)O	-1	1	-2	0	12	-7	x	x
O=C(Nc1cccc2ncccc12)c1cc(Br)ccc1Cl	0	12	5	0	6	3	x	x
Cc1cccc(N2C(=O)c3ccc(C(=O)Nc4c[nH]c(=O)[nH]c4=O)cc3C2=O)c1	5	13	2	0	-1	-7	x	x
